Measured values taken from ChEMBL document CHEMBL3085652, “Synthesis and antiproliferative activity of α-branched α,β-unsaturated ketones” (2013).

How the values were obtained:
Assay type in all cases: functional
[1] = test system: WiDr; assay: Growth inhibition of human WiDr cells after 48 hrs by SRB assay
In short: (§1)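 Cells from an academic source, kept in 25 cm² flasks in RPMI 1640 with 5% heat-inactivated fetal calf serum. Dosing began day 1 after plating, in triplicate at several dilutions across […]. Vehicle controls got DMSO 0.25% v/v. After 48 h exposure, cells were fixed with ice-cold 50% w/v TCA for 60 min at 4 °C and stained by SRB. OD was read at 492 nm, corrected for medium-only background, and GI50 was derived from dose-response data.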

[2] = Growth inhibition of human HBL100 cells after 48 hrs by SRB assay; conditions: HBL-100, 48 h; in short: as §1
[3] = test system: T47D; assay: Growth inhibition of human T47D cells after 48 hrs by SRB assay; in short: as §1
[4] = test system: SW1573; assay: Growth inhibition of human SW1573 cells after 48 hrs by SRB assay; conditions: SW1573, 48 h; in short: as §1
[5] = test system: HeLa; assay: Growth inhibition of human HeLa cells after 48 hrs by SRB assay; in short: as §1

Work on `C=C(C/C(=C\c1ccccc1)C(=O)c1ccccc1)C(=O)c1ccccc1` yielded a GI50 [1] of 18 µM, a GI50 [2] of 10 µM and a GI50 [3] of 15 µM. It also gave a GI50 [4] of 3 µM and a GI50 [5] of 19 µM.

`CC(=O)OC/C(=C\c1ccccc1F)C(=O)c1ccccc1` gave a GI50 [1] of 19 µM, a GI50 [2] of 17 µM and a GI50 [3] of 18 µM. The GI50 [4] was 6.1 µM and the GI50 [5] was 22 µM.

In the case of `C=C(C/C(=C\c1ccc(Cl)cc1)C(=O)c1ccc(Cl)cc1)C(=O)c1ccc(Cl)cc1`, the GI50 [1] was 24 µM, the GI50 [2] was 16 µM and the GI50 [3] was 17 µM. It also gave a GI50 [4] of 5.3 µM and a GI50 [5] of 21 µM.

Compound `O=C(/C(=C/c1ccccc1)CCl)c1ccccc1` has a GI50 [1] of 18 µM, a GI50 [2] of 12 µM and a GI50 [3] of 18 µM. For the same compound, the GI50 [4] was 3.6 µM and the GI50 [5] was 23 µM.

`C=C(C/C(=C\c1ccc(F)cc1)C(=O)c1ccccc1)C(=O)c1ccccc1` showed a GI50 [1] of 19 µM, a GI50 [2] of 14 µM and a GI50 [3] of 15 µM. For the same compound, the GI50 [4] was 3.5 µM and the GI50 [5] was 18 µM.

For `O=C(OC/C(=C/c1ccccc1[N+](=O)[O-])C(=O)c1ccccc1)c1ccccc1`, the GI50 [1] was 21 µM, the GI50 [2] was > 100 µM and the GI50 [3] was 18 µM. For the same compound, the GI50 [4] was > 100 µM and the GI50 [5] was 30 µM.

In the case of `CCC(/C=C(\COC(C)=O)C(=O)c1ccccc1)CC`, the GI50 [1] was 52 µM, the GI50 [2] was > 100 µM and the GI50 [3] was 89 µM. For the same compound, the GI50 [4] was 77 µM and the GI50 [5] was 50 µM.

Work on `O=C(/C(=C/c1ccc(Cl)cc1Cl)CCl)c1ccccc1` yielded a GI50 [1] of 13 µM, a GI50 [2] of 3.1 µM and a GI50 [3] of 6.3 µM. The GI50 [4] was 3.8 µM and the GI50 [5] was 15 µM.

`O=C(/C=C/c1ccc(Cl)cc1Cl)c1ccccc1` gave a GI50 [1] of 20 µM, a GI50 [2] of 17 µM and a GI50 [3] of 14 µM. It also gave a GI50 [4] of 12 µM and a GI50 [5] of 18 µM.

With `CC(=O)OC/C(=C/c1ccccc1[N+](=O)[O-])C(=O)c1ccccc1` the GI50 [1] was > 100 µM, the GI50 [2] was > 100 µM and the GI50 [3] was 52 µM. The GI50 [4] was > 100 µM and the GI50 [5] was 78 µM.

Work on `C=C(C/C(=C\c1ccccc1F)C(=O)c1ccccc1)C(=O)c1ccccc1` yielded a GI50 [1] of 17 µM, a GI50 [2] of 15 µM and a GI50 [3] of 14 µM. For the same compound, the GI50 [4] was 3.5 µM and the GI50 [5] was 20 µM.

For `CC(=O)OC/C(=C/c1ccccc1Br)C(=O)c1ccccc1`, the GI50 [1] was 18 µM, the GI50 [2] was 21 µM and the GI50 [3] was 18 µM. The GI50 [4] was 21 µM and the GI50 [5] was 19 µM.

For `CC(=O)OC/C(=C\c1ccccc1)C(=O)c1ccccc1`, the GI50 [1] was 17 µM, the GI50 [2] was 17 µM and the GI50 [3] was 16 µM. For the same compound, the GI50 [4] was 4.8 µM and the GI50 [5] was 20 µM.

In the case of `O=C(OC/C(=C\c1ccc(Cl)cc1Cl)C(=O)c1ccccc1)c1ccccc1`, the GI50 [1] was 17 µM, the GI50 [2] was 3.1 µM and the GI50 [3] was 17 µM. For the same compound, the GI50 [4] was 3.3 µM and the GI50 [5] was 20 µM.

`CC(=O)OC/C(=C\c1ccc(Cl)cc1Cl)C(=O)c1ccccc1` gave a GI50 [1] of 14 µM, a GI50 [2] of 3.1 µM and a GI50 [3] of 9.5 µM. The GI50 [4] was 3.5 µM and the GI50 [5] was 16 µM.

In the case of `C=C(C/C(=C\c1ccc(OC)cc1)C(=O)c1ccccc1)C(=O)c1ccccc1`, the GI50 [1] was 0.47 µM, the GI50 [2] was 0.53 µM and the GI50 [3] was 0.37 µM. For the same compound, the GI50 [4] was 0.45 µM and the GI50 [5] was 0.32 µM.

With `CC(=O)OC/C(=C\c1ccc([N+](=O)[O-])cc1)C(=O)c1ccccc1` the GI50 [1] was 23 µM, the GI50 [2] was 10 µM and the GI50 [3] was 16 µM. For the same compound, the GI50 [4] was 3.8 µM and the GI50 [5] was 26 µM.

With `O=C(OC/C(=C\C1CCCCC1)C(=O)c1ccccc1)c1ccccc1` the GI50 [1] was 19 µM, the GI50 [2] was 23 µM and the GI50 [3] was 20 µM. It also gave a GI50 [4] of 17 µM and a GI50 [5] of 24 µM.

`CC(=O)OC/C(=C/c1ccc([N+](=O)[O-])cc1)C(=O)c1ccccc1` gave a GI50 [1] of 83 µM, a GI50 [2] of 41 µM and a GI50 [3] of 36 µM. The GI50 [4] was 32 µM and the GI50 [5] was 36 µM.

In the case of `O=C(OC/C(=C/c1ccc(Cl)cc1Cl)C(=O)c1ccccc1)c1ccccc1`, the GI50 [1] was 8.7 µM, the GI50 [2] was 26 µM and the GI50 [3] was 5.4 µM. It also gave a GI50 [4] of 29 µM and a GI50 [5] of 8.3 µM.

For `CC(=O)OC/C(=C\c1ccc(Cl)cc1)C(=O)c1ccccc1`, the GI50 [1] was 4.8 µM, the GI50 [2] was 2.3 µM and the GI50 [3] was 5.3 µM. It also gave a GI50 [4] of 2.6 µM and a GI50 [5] of 3.2 µM.

Compound `CC(=O)OC/C(=C/c1ccc(Cl)cc1Cl)C(=O)c1ccc(Cl)cc1` has a GI50 [1] of 20 µM, a GI50 [2] of 22 µM and a GI50 [3] of 20 µM. It also gave a GI50 [4] of 21 µM and a GI50 [5] of 19 µM.

`COc1cc([C@@H]2c3cc4c(cc3[C@@H](O[C@@H]3O[C@@H]5CO[C@@H](C)O[C@H]5[C@H](O)[C@H]3O)[C@H]3COC(=O)[C@H]23)OCO4)cc(OC)c1O` [ETOPOSIDE] showed a GI50 [1] of 23 µM, a GI50 [2] of 1.4 µM and a GI50 [3] of 22 µM. For the same compound, the GI50 [4] was 15 µM and the GI50 [5] was 3.3 µM.

`O=C(/C(=C/c1ccc(Cl)cc1)CCl)c1ccccc1` gave a GI50 [1] of 19 µM, a GI50 [2] of 3.2 µM and a GI50 [3] of 17 µM. It also gave a GI50 [4] of 3.9 µM and a GI50 [5] of 22 µM.

For `CC(=O)OC/C(=C/c1ccc(Cl)cc1)C(=O)c1ccc(Cl)cc1`, the GI50 [1] was 17 µM, the GI50 [2] was 16 µM and the GI50 [3] was 12 µM. It also gave a GI50 [4] of 5.3 µM and a GI50 [5] of 5.7 µM.

Compound `O=C(/C(=C/C1CCCCC1)c1ccccc1)c1ccccc1` has a GI50 [1] of 34 µM, a GI50 [2] of 57 µM and a GI50 [3] of 39 µM. It also gave a GI50 [4] of 29 µM and a GI50 [5] of 47 µM.

`CC(=O)OC/C(=C/c1ccc(Cl)cc1Cl)C(=O)c1ccccc1` showed a GI50 [1] of 19 µM, a GI50 [2] of 23 µM and a GI50 [3] of 20 µM. For the same compound, the GI50 [4] was 22 µM and the GI50 [5] was 22 µM.

For `O=C(/C=C/C1CCCCC1)c1ccccc1`, the GI50 [1] was 21 µM, the GI50 [2] was 18 µM and the GI50 [3] was 15 µM. For the same compound, the GI50 [4] was 10 µM and the GI50 [5] was 21 µM.

`CC(=O)OC/C(=C\c1ccccc1Br)C(=O)c1ccccc1` gave a GI50 [1] of 21 µM, a GI50 [2] of 22 µM and a GI50 [3] of 17 µM. The GI50 [4] was 14 µM and the GI50 [5] was 20 µM.

For `C=C(C/C(=C\c1ccc(Cl)cc1)C(=O)c1ccccc1)C(=O)c1ccccc1`, the GI50 [1] was 20 µM, the GI50 [2] was 17 µM and the GI50 [3] was 19 µM. For the same compound, the GI50 [4] was 6.1 µM and the GI50 [5] was 22 µM.

`CC(=O)OC/C(=C\c1ccc(F)cc1)C(=O)c1ccccc1` gave a GI50 [1] of 13 µM, a GI50 [2] of 17 µM and a GI50 [3] of 14 µM. For the same compound, the GI50 [4] was 4.2 µM and the GI50 [5] was 25 µM.

For `O=C(/C(=C\c1ccc(Cl)cc1Cl)c1ccccc1)c1ccccc1`, the GI50 [1] was 46 µM, the GI50 [2] was > 100 µM and the GI50 [3] was 52 µM. For the same compound, the GI50 [4] was 41 µM and the GI50 [5] was 47 µM.

In the case of `CC(=O)OC/C(=C\C1CCCCC1)C(=O)c1ccc(Cl)cc1`, the GI50 [1] was 21 µM, the GI50 [2] was 31 µM and the GI50 [3] was 18 µM. For the same compound, the GI50 [4] was 18 µM and the GI50 [5] was 24 µM.

`CC(=O)OC/C(=C/c1ccccc1Cl)C(=O)c1ccccc1` gave a GI50 [1] of 22 µM, a GI50 [2] of 21 µM and a GI50 [3] of 19 µM. For the same compound, the GI50 [4] was 14 µM and the GI50 [5] was 24 µM.

`CC(=O)OC/C(=C\c1ccccc1[N+](=O)[O-])C(=O)c1ccccc1` gave a GI50 [1] of 18 µM, a GI50 [2] of 26 µM and a GI50 [3] of 21 µM. For the same compound, the GI50 [4] was 18 µM and the GI50 [5] was 25 µM.

Compound `CC(=O)OC/C(=C\c1ccc(Cl)cc1Cl)C(=O)c1ccc(Cl)cc1` has a GI50 [1] of 8.1 µM, a GI50 [2] of 3.2 µM and a GI50 [3] of 5.2 µM. The GI50 [4] was 3.4 µM and the GI50 [5] was 4.6 µM.

In the case of `CC(=O)OC/C(=C\c1ccc(Cl)cc1)C(=O)c1ccc(Cl)cc1`, the GI50 [1] was 18 µM, the GI50 [2] was 4 µM and the GI50 [3] was 5.4 µM. The GI50 [4] was 3.4 µM and the GI50 [5] was 19 µM.

`O=C(/C(=C\C1CCCCC1)c1ccccc1)c1ccccc1` gave a GI50 [1] of 64 µM, a GI50 [2] of 59 µM and a GI50 [3] of 74 µM. For the same compound, the GI50 [4] was 64 µM and the GI50 [5] was 63 µM.

In the case of `O=C(/C(=C/C1CCCCC1)CCl)c1ccccc1`, the GI50 [1] was 22 µM, the GI50 [2] was 22 µM and the GI50 [3] was 29 µM. For the same compound, the GI50 [4] was 23 µM and the GI50 [5] was 30 µM.

Compound `O=C(OC/C(=C\c1ccccc1[N+](=O)[O-])C(=O)c1ccccc1)c1ccccc1` has a GI50 [1] of 18 µM, a GI50 [2] of 3.9 µM and a GI50 [3] of 16 µM. For the same compound, the GI50 [4] was 4.3 µM and the GI50 [5] was 22 µM.

With `CC(=O)OC/C(=C\C1CCCCC1)C(=O)c1ccccc1` the GI50 [1] was 21 µM, the GI50 [2] was 21 µM and the GI50 [3] was 22 µM. The GI50 [4] was 19 µM and the GI50 [5] was 21 µM.
